The series in a line: Toxicity liver stage against HepG2, at 10uM. Type of series: cell-based. On the set-up: test concentration 10 uM, cell line HepG2-A16-CD81EGFP. The note with it: human, HepG2-A16-CD81EGFP cells; read-out: INHIBITION
Put shortly:
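Uninfected HepG2-A16-CD81EGFP cells, 3 × 10^3 per well, 1536-well, plated on prespotted compound at 10 μM final, parasite-free screening media added to match infected plates; puromycin 10 μM positive, DMSO 0.5% negative; run in parallel with 48 h PbLuc assay at 37 °C, 5% CO2; viability by CellTiter-Glo luminescence, normalized to controls.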
In the case of `Cc1[nH]c2ccccc2c1-c1ccnc(NCCN2CCCCC2)n1`, the cytotoxicity at 10 µM is -1.36%.

Consider `O=C(O)C(c1ccc2c(c1)OCO2)N1CCC(C(=O)N2CCCC2)CC1` (configuration not stated), for which the cytotoxicity at 10 µM was 4.22%.

Consider `Cc1nn(CC(O)CN2CCC(C)CC2)c(=O)c(C#N)c1C` (configuration not stated), for which the cytotoxicity at 10 µM came out at 5.84%.

On to `CCOc1ncnc2c1CCN(C(=O)CN(C)C)CC2`, for which the cytotoxicity at 10 µM is -5.12%.

Consider `CN(C)C(=O)c1cccc(Nc2cnn(C)c2)c1`, for which the cytotoxicity at 10 µM amounted to 5.42%.

Turning to `Cc1cncc(C2CCCN(CC3CCC3)C2)n1` (configuration not stated), the cytotoxicity at 10 µM is -7.41%.

On to `CCc1cc(N2CCC(NCc3ccc(C)o3)CC2)ncn1`, for which the cytotoxicity at 10 µM was 2.84%.

In the case of `CC1COCCN1Cc1nc(C(C)(C)C)no1` (configuration not stated), the cytotoxicity at 10 µM is 4.87%.

Take `Cc1cccc(NC(=O)CCC(=O)NCC(=O)c2ccccc2F)c1`: the cytotoxicity at 10 µM was -6.56%.

As to `CN(C)C(=O)N1CCN(CCn2nc3ccccn3c2=O)CC1`, the cytotoxicity at 10 µM came out at 0.562%.

For `O=c1n(CC2CC2)nc(C2CCNCC2)n1Cc1ccccc1`, the cytotoxicity at 10 µM was -4.8%.

In the case of `Cc1oncc1C(=O)N1CCC(O)(CN2CCOCC2)C(C)(C)C1` (configuration not stated), the cytotoxicity at 10 µM is -5.26%.

For `CC(Nc1c(F)cc(C#N)cc1F)c1cccc(S(N)(=O)=O)c1` (configuration not stated), the cytotoxicity at 10 µM was -4.34%.

For `CS(=O)(=O)CCn1ccc(NC(=O)CCc2cccc(F)c2)n1`, the cytotoxicity at 10 µM was -7.37%.

On to `COCCCN1CCC(NC(=O)C(C)C)CC1`, for which the cytotoxicity at 10 µM is -11.9%.

Take `CC(=O)N1CCN(C(=O)c2ccc3ccn(C)c3c2)CC1`: the cytotoxicity at 10 µM was -0.173%.

On to `Cc1nc(C)c(CC(=O)NCc2ccccc2F)s1`, for which the cytotoxicity at 10 µM amounted to 6.23%.

For the compound `CC(C)CCNC(=O)c1sccc1N(C)S(=O)(=O)c1ccccc1`, the cytotoxicity at 10 µM worked out at 9.33%.

For `c1ccc(-c2cc(CN3CCC(c4ccn[nH]4)CC3)on2)cc1`, the cytotoxicity at 10 µM was 7.98%.

With `Cc1ccc(N2CC[C@@H]3[C@@H]2CCN3C(=O)Cc2ccccc2)nn1`, the cytotoxicity at 10 µM is -93.1%.

Take `CN(C)CCOCc1nnc2n1CCN(Cc1ccc(F)cc1)CC2`: the cytotoxicity at 10 µM was -5.63%.

As for `Cn1c(N2CCOCC2)nc2cc(C(=O)NCC(F)(F)F)ccc21`, the cytotoxicity at 10 µM came out at 1.85%.

As to `Cc1nn(C)c(C)c1S(=O)(=O)N(C)Cc1nn(C)c(Cl)c1Cl`, the cytotoxicity at 10 µM was -3.78%.

For the compound `Cc1cc(C)c(S(=O)(=O)Nc2ccccc2CC(F)(F)F)cc1C(=O)O`, the cytotoxicity at 10 µM was -1.47%.

Turning to `CCN1CC2(CC1=O)CN(Cc1ccc(C)o1)CCN(C(=O)C(C)C)C2` (configuration not stated), the cytotoxicity at 10 µM was 2.84%.

Take `CCn1cnnc1C1CCN(C(=O)c2ccc3c(c2)nnn3C)CC1`: the cytotoxicity at 10 µM was 10.9%.

Take `Cc1ccc(C(=O)N2CCO[C@H]3[C@@H](OCc4ccccn4)CC[C@@H]32)o1`: the cytotoxicity at 10 µM was -2.42%.

For `COc1cccc(N2CCN(CC[C@H](O)c3ccccc3)CC2=O)c1`, the cytotoxicity at 10 µM worked out at 3.61%.

With `CC(C)CC(=O)N1CCN(Cc2csc(-c3ncccn3)n2)CC1`, the cytotoxicity at 10 µM came out at 8.61%.

As for `O=C(NCCc1c[nH]cn1)C1CCCN(Cc2ccco2)C1` (configuration not stated), the cytotoxicity at 10 µM is -0.123%.

As for `OC[C@H]1CCN(Cc2ccc3ccccc3n2)C[C@@H]1O`, the cytotoxicity at 10 µM is -6%.

As for `CC(=O)N1C[C@H](NS(=O)(=O)N2CCCC2)[C@@H](c2ccc(C)o2)C1`, the cytotoxicity at 10 µM was -1.91%.

Consider `O=C(c1cccnn1)N1C[C@@H]2CC[C@H](Oc3cccc(F)c3)[C@@H]2C1`, for which the cytotoxicity at 10 µM is -13.6%.

With `COc1ccccc1C(O)Cn1cc(C(=O)NCc2ccco2)nn1` (configuration not stated), the cytotoxicity at 10 µM is -6.03%.

As for `CCc1nccn1C1CCCN(C(=O)c2cn3cccnc3n2)C1` (configuration not stated), the cytotoxicity at 10 µM worked out at 92.6%.

Consider `Cc1ccnc(N2CCC(=O)N(Cc3ccc(F)cc3)C(C(C)C)C2)n1` (configuration not stated), for which the cytotoxicity at 10 µM was 0.538%.

With `O=C(Cc1cccs1)N1CC[C@H]2[C@H]1CCN2Cc1cccnc1`, the cytotoxicity at 10 µM came out at 2.41%.

As to `CCc1csc(NC(=O)NCc2ccccn2)n1`, the cytotoxicity at 10 µM was -4.61%.

Take `Cc1nc(C2CCCN(C(=O)c3cnn(C4CCCCC4)c3)C2)no1` (configuration not stated): the cytotoxicity at 10 µM is -6.37%.

Take `Cc1nc(CN(C)c2nc3c(cnn3C(C)(C)C)c(=O)[nH]2)cs1`: the cytotoxicity at 10 µM is -5.53%.

For the compound `O=C(CCC1CCCO1)NCc1ccnc(-n2cccn2)c1` (configuration not stated), the cytotoxicity at 10 µM was -14.6%.

With `Cc1cc(N2CCN(C(=O)c3cn(C)c4ccccc34)CC2)nc(C)n1`, the cytotoxicity at 10 µM was -1.96%.

As for `CN(C(=O)NCc1ccncc1)C1CCCN(c2ccccc2)C1=O` (configuration not stated), the cytotoxicity at 10 µM is -8.86%.

In the case of `CC(C)CN(CC(F)(F)F)S(=O)(=O)c1cc(C(N)=O)n(C)c1`, the cytotoxicity at 10 µM is -3.22%.

For `N#Cc1c(N2CCCCC2)nsc1-c1cccnc1`, the cytotoxicity at 10 µM is 18.8%.

Regarding `Cc1cccnc1CNCC1(O)CCCN(CC(C)(C)C)C1=O` (configuration not stated), the cytotoxicity at 10 µM was -11.8%.

Consider `COCC(O)CN1CCC(=O)N(CC2CC2)Cc2ccccc21` (configuration not stated), for which the cytotoxicity at 10 µM was 2.76%.

As to `CCc1n[nH]c(C2CN(C(=O)Cc3ccc(C)nc3)CCO2)n1` (configuration not stated), the cytotoxicity at 10 µM is 6.97%.

Turning to `O=S(=O)(CCc1ccccc1Cl)CC(O)CO` (configuration not stated), the cytotoxicity at 10 µM was found to be 10.7%.

For the compound `COc1ccc(CNc2cccnc2-n2cccn2)cc1OC`, the cytotoxicity at 10 µM worked out at 7.25%.

On to `O=c1[nH]c2c(c(=O)n1C1CCCCC1)CCC2Nc1ccccc1Cl` (configuration not stated), for which the cytotoxicity at 10 µM was -10.4%.

For `COc1ccc(C(=O)N2CCC(Oc3ccccc3)(C(=O)O)CC2)o1`, the cytotoxicity at 10 µM came to 11.6%.

`CCn1ncc2c1CCCC2NCc1cccc2c1OCCO2` (configuration not stated): the cytotoxicity at 10 µM worked out at 1.71%.

Consider `Cc1nnc(N2C[C@H](OCC3CCCC3)[C@H]3OCCC[C@H]32)s1`, for which the cytotoxicity at 10 µM stood at 5.16%.

Regarding `CNC(=O)c1cccc(NCCOc2ccc(CC#N)cc2)c1C`, the cytotoxicity at 10 µM was -0.662%.

In the case of `CC(=O)NCc1nnc2n1CCN(c1nc(C)nc3sccc13)CC2`, the cytotoxicity at 10 µM is 15.5%.

`Cc1ccc2cnn(CCC(=O)NCc3c(C)nn(C)c3C)c2c1`: the cytotoxicity at 10 µM was -8.19%.

Take `COC1COC2(CCN(C(=O)c3cscn3)CC2)C1` (configuration not stated): the cytotoxicity at 10 µM amounted to 6.13%.

Consider `CN1CC2(CCCN(Cc3nnc(-c4cccc(F)c4)o3)C2)OC1=O` (configuration not stated), for which the cytotoxicity at 10 µM is -1.66%.

On to `O=C(CCNc1ncccn1)Nc1cc(C(F)(F)F)c[nH]c1=O`, for which the cytotoxicity at 10 µM was -6.45%.

As to `CC(=O)N(C)Cc1nn(C)c2c1CN(Cc1ccsc1)C2`, the cytotoxicity at 10 µM was -134%.

In the case of `O=C(NCc1ccc2c(c1)OCO2)c1ccccc1C1CCNC1` (configuration not stated), the cytotoxicity at 10 µM was -3.6%.

For `Cc1cc(NCCc2nc(C)cs2)nc(-c2cccnc2)n1`, the cytotoxicity at 10 µM came out at 1.02%.

Regarding `c1cnc2ccc(C[C@@H]3CC[C@H](CN4CCCOCC4)O3)cc2c1`, the cytotoxicity at 10 µM is -1.6%.

As for `CCC(NCc1ccccn1)c1ccccc1OCC(=O)NC` (configuration not stated), the cytotoxicity at 10 µM came to 11.3%.

As to `CCC(Nc1nc(C)nc2c1cnn2C)c1ncnn1CC` (configuration not stated), the cytotoxicity at 10 µM is -7.17%.

`CCNc1ncc(C(=O)NC2CCC(n3cnnc3)CC2)cn1` (configuration not stated): the cytotoxicity at 10 µM came out at 9.45%.

For the compound `N#CCc1ccc(OCC(=O)NS(=O)(=O)c2cccs2)cc1`, the cytotoxicity at 10 µM came to 13.6%.

For `OC(CN1CCCCCCC1)c1ccc(F)cc1` (configuration not stated), the cytotoxicity at 10 µM is -10.4%.

For `Cc1ccc(OCC(=O)NS(=O)(=O)c2cccnc2)cc1C`, the cytotoxicity at 10 µM was found to be 4.36%.

Regarding `CN1CCNC(=O)C1CC(=O)NCCc1cnn(-c2ccccc2)c1` (configuration not stated), the cytotoxicity at 10 µM amounted to 2.53%.

With `O=C(c1cn(Cc2ccccc2)c2ncccc12)N1CCCCC1`, the cytotoxicity at 10 µM came to 1.2%.

Take `Cc1nc(CN2CCCC(NCc3cccc(C(N)=O)c3)C2)no1` (configuration not stated): the cytotoxicity at 10 µM is -14.5%.

In the case of `Cc1ccc(N2CCc3ncnc(C)c3CC2)nn1`, the cytotoxicity at 10 µM was -93.6%.

With `COc1ccc(C2CCCN2c2ccc(C#N)cn2)c(OC)c1` (configuration not stated), the cytotoxicity at 10 µM is -3.42%.

Consider `Cn1ccnc1CN1CCN(CC(O)c2ccc(F)cc2)CC1` (configuration not stated), for which the cytotoxicity at 10 µM was -21.8%.

With `CC(C)[C@H](Nc1cc(-c2ccncc2)nc2ccnn12)C(N)=O`, the cytotoxicity at 10 µM was 0.782%.

Regarding `O=C(Cn1cccn1)Nc1ccc(N2CCOCC2)cc1`, the cytotoxicity at 10 µM was -2.51%.

With `CCCc1nnc(C(=O)N(C)Cc2ccc(OC)cc2)o1`, the cytotoxicity at 10 µM amounted to 2.64%.

For the compound `COc1cc(CC(=O)Nc2cccc(C(=O)N(C)C)n2)ccc1C`, the cytotoxicity at 10 µM was 2.25%.

For the compound `C[C@@H]1C[C@H](C(F)(F)F)n2nc(C3CCN(S(=O)(=O)N(C)C)CC3)cc2N1`, the cytotoxicity at 10 µM is -17.9%.

As for `CCc1nsc(N2CCCN(C(=O)c3ccc(CC)o3)CC2)n1`, the cytotoxicity at 10 µM was found to be 7.76%.

For `Cn1cc(C2COC3(CCN(C(=O)c4ccc(F)cc4)CC3)C2)cn1` (configuration not stated), the cytotoxicity at 10 µM amounted to 8.31%.

Regarding `O=C(c1ccc(Cl)o1)N1CCCC1c1nnc2n1CCCCC2` (configuration not stated), the cytotoxicity at 10 µM is -4.52%.

For the compound `CC(=O)N1CCN(S(=O)(=O)c2ccc(C)c(F)c2)CC1`, the cytotoxicity at 10 µM was -9.42%.

`Cc1ccc2cc(CN(C)Cc3ncc[nH]3)c(=O)[nH]c2c1`: the cytotoxicity at 10 µM amounted to 1.75%.

For `CCS(=O)(=O)Nc1ccc2[nH]c(C3CCC3)nc2c1`, the cytotoxicity at 10 µM is -13.2%.

On to `Cc1n[nH]c(=O)c(C(=O)N2CCN(CCc3cccs3)CC2)c1C`, for which the cytotoxicity at 10 µM is -6.22%.

As to `Cc1cccc(NC(=O)c2[nH]nc(C(C)C)c2Br)n1`, the cytotoxicity at 10 µM is -2.95%.

As to `CCCc1nc(CN(CC)C(=O)c2onc3ccccc23)no1`, the cytotoxicity at 10 µM was determined as 9.67%.

In the case of `COc1ccc(C)cc1-n1ccc(C(=O)NCC2CCCOC2)n1` (configuration not stated), the cytotoxicity at 10 µM was -2.51%.

For the compound `CC(NCCn1c(=O)oc2ccccc21)c1ccccn1` (configuration not stated), the cytotoxicity at 10 µM is -7.1%.

In the case of `Cc1ccc2nc(CN(C)Cc3ccc(C)o3)cc(=O)n2c1`, the cytotoxicity at 10 µM was -3.02%.

Consider `O=C(COCCOc1ccccc1)NC1CCN(C(=O)C2CC2)CC1`, for which the cytotoxicity at 10 µM is -7.67%.

Regarding `Cc1cc(C)nc(N2CCC(CNC(=O)c3cnccn3)CC2)n1`, the cytotoxicity at 10 µM was -26.1%.

In the case of `Cc1csc(NC(=O)CN(C)CCOc2cccc(F)c2)n1`, the cytotoxicity at 10 µM came out at 0.115%.

Take `COc1ccccc1CNC(=O)CN(C)C(C)c1nccs1` (configuration not stated): the cytotoxicity at 10 µM worked out at 1.81%.

Values taken from ChEMBL document CHEMBL4513216, “Probing the Open Global Health Chemical Diversity Library for Multistage-Active Starting Points for Next-Generation Antimalarials” (ACS Infect Dis, 2020).
